Screening data deposited in PubChem BioAssay by several laboratories.
PfM18AAP inh-1 – PfM18AAP enzyme inhibition | inhibition, % at 7.35 µM | 290,000 tested, 1.2% active | recombinant PfM18AAP, H-Glu-NHMec fluorogenic cleavage | AID 1822;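 active means inhibition above the campaign mean inhibition over all tested compounds plus 3 SD, cut at about 28% in these data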;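 further: 0% = plate median of test compound wells and 100% = 2 mM ZnCl2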
CTSL1 counter-1 – blocks F. hepatica cathepsin L1 in PFM18AAP counter-screen; recombinant F. hepatica cathepsin L1, Z-Leu-Arg-MCA fluorescence; inhibition, % at 5.96 µM; 300,000 tested, 0.49% active;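 active means inhibition above the mean of all tested compounds plus 3 SD, set per screening campaign, cut at about 17% in these data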;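 further: 0% = plate median of test compound wells and 100% = 1 µM Z-Phe-Ala-diazomethylketone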
HDAC3 inh – inhibitors of human histone deacetylase 3; O15379; recombinant HDAC3, fluorogenic peptide/trypsin coupled, fluorescence; inhibition, % at 8.3 µM; 320,000 tested, 0.15% active; in the data active means inhibition above about 26%, passing the limit was not always enough; inconclusive means no clear call, values can overlap the other calls
SENP1 inh – inhibitors of human SENP1 SUMO protease catalytic domain. Q9P0U3. recombinant SENP1 catalytic domain, CyPet-SUMO1-YPet FRET cleavage. inhibition, % at 10 µM. 360,000 tested, 0.21% active. AID 624204;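 active means inhibition at least 30% at 10 µM, raw YFP signal under a set limit, fluorescence ratio 0.5 to 1.5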;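 further: 0% = enzyme with DMSO and 100% = no enzyme wells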
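material = recombinant human SENP1 catalytic domain, His6-tagged | quantity = 20 pM enzyme | reagent = 25 nM SUMO1 FRET substrate | compound dosing = 10 µM single point, 0.5% DMSO | timing = 50 min enzyme reaction, room temperature, light-protected | detection = FRET, CFP and YFP emission | control set = no-enzyme low, enzyme-DMSO high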
FXN GAA850 act – increases GAA850 frataxin promoter reporter activity; AID 540364; activation, % at 6 µM; 360,000 tested, 0.56% active; HEK293 lucGAA850 FXN promoter luciferase reporter, 24 h; percent of 10 µM SAHA response;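 active means activation above the average of all compounds screened plus 3 SD, cutoff fixed separately per campaign, cut at about 7.5% in these data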;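 further: 0% = DMSO wells and 100% = 10 µM SAHA wells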
AHR activator – activators of human aryl hydrocarbon receptor; AHR-responsive luciferase reporter cells, luminescence; 320,000 tested, 2.5% active; activation, % at 5 µM; P35869; in the data active means activation above about 47%;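 further: 0% = vehicle wells and 100% = reference agonist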
Target sequence (P35869 whole entry, looked up): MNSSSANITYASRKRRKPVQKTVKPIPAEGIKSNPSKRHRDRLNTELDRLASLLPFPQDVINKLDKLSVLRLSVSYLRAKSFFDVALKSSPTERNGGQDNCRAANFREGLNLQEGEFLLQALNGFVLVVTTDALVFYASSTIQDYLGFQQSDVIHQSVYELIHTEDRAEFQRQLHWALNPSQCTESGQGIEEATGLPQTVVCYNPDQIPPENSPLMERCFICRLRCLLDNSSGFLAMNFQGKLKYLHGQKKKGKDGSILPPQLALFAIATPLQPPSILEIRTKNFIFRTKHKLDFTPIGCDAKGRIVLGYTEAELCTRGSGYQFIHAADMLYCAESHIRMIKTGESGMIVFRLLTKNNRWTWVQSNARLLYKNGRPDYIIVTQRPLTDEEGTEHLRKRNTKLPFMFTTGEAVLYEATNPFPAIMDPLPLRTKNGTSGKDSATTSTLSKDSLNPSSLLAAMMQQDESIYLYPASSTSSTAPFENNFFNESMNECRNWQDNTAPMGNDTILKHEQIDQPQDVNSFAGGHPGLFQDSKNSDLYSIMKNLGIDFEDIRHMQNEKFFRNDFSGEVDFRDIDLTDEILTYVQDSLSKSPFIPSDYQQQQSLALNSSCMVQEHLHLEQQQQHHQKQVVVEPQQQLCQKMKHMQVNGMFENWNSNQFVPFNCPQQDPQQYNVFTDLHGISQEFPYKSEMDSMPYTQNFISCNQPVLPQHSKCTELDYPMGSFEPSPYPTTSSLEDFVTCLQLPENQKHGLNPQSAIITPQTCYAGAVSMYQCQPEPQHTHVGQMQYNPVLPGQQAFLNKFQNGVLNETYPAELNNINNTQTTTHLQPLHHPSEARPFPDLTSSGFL
PfM18AAP inh-2 – PfM18AAP inhibition, confirmation | inhibition, % at 7.35 µM | shares compounds with PfM18AAP inh-1 | 2,400 tested, 28% active | AID 2170 | recombinant PfM18AAP, H-Glu-NHMec fluorogenic cleavage;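 active means mean inhibition over replicate wells above the hit cutoff set for the earlier primary screen, cut at about 29% in these data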;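 further: 0% = median of test compound wells and 100% = 2 mM ZnCl2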
CTSL1 counter-2 – Cathepsin L (human) inhibition, confirmation. purified cathepsin L1, Z-Leu-Arg-MCA fluorescence. shares compounds with PfM18AAP inh-1. inhibition, % at 5.96 µM. 2,400 tested, under 10 active;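 active means average inhibition across replicates above the hit cutoff set in the earlier primary screen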;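 further: 0% = median of test compound wells and 100% = Z-Phe-Ala-diazomethylketone 1 µM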
Active calls of the source: *; ? = inconclusive; . = not tested or not shown. Sampled rows, rich in hits. Any-hit rate of the full collection: about 4.2%.

SMILES | PfM18AAP inh-1 | CTSL1 counter-1 | HDAC3 inh | SENP1 inh | FXN GAA850 act | AHR activator | PfM18AAP inh-2 | CTSL1 counter-2
CCOC(=O)C1(C)CCN1C(=O)c1ccc(Cl)nc1 (centres undefined) | . | . | . | 1 | -2 | . | . | .
COc1ccc(-n2cc(-c3ccc(OC)c(OC)c3)[nH]c2=S)cc1 | 41* | -4 | . | 0 | 3 | 8 | 4 | 10
COC(=O)c1ccccc1-n1c(C)nc(=O)c(-c2ccccc2)c1C | 2 | . | 2 | 4 | 1 | . | . | .
Cc1ccc(N2CC(C(=O)OCC(=O)c3ccc([N+](=O)[O-])cc3)CC2=O)cc1 (centres undefined) | 38* | -25 | -6 | 1 | -1 | 0 | -22 | -17
CN(C)/C=C1\NC(=S)N(c2ccc(Cl)cc2)C1=O | 67* | 4 | 6 | -2 | 0 | 2 | 44* | 2
CC(C)(C)NC(=O)CN(Cc1ccccc1)S(=O)(=O)c1ccccc1 | -1 | -1 | 4 | 2 | 0 | 1 | . | .
Oc1ccc(/C=N/Nc2nc(N3CCCC3)nc(N3CCCC3)n2)cc1O | 54* | 7 | 11 | -2 | 2 | 11 | 28* | 5
COc1cc(-c2oc3cc(O)cc(O)c3c(=O)c2O[C@@H]2O[C@H](COC3O[C@@H](C)[C@H](O)[C@@H](O)[C@H]3O)[C@@H](O)[C@H](O)[C@H]2O)ccc1O (some centres undefined) | . | . | -4 | 8 | 2 | 1 | . | .
CSCCC(NC(=O)c1cccc([N+](=O)[O-])c1)C(=O)O (centres undefined) | 3 | -3 | -4 | 1 | 1 | 0 | . | .
C/C(=N/Nc1nc(-c2ccccc2)cc(-c2ccc(F)cc2)n1)c1cccc(N)c1 | 36* | -1 | 1 | -36 | 2 | 46 | -8 | 3
O=C1c2ccccc2C(=O)N1/N=C/c1ccc(O)c(O)c1O | 66* | . | . | 19 | 2 | . | 40* | 2
O=C(Nc1ccc2ccccc2c1)c1ccccc1[N+](=O)[O-] | . | . | . | -4 | 4 | . | . | .
COc1ccc(/C(C)=N\Nc2nc(-c3ccccc3)cc(=O)[nH]2)cc1 | 40* | -3 | -1 | -3 | -3 | 16 | -31 | 5
CCc1cccc(CC)c1NC(=S)NCCc1ccc(O)c(O)c1 | 65* | 2 | ? | 2 | 3 | 1 | 40* | -9
O=C(/C=C/c1ccc2c(c1)OCO2)Nc1nc(-c2ccccc2)cs1 | -5 | 2 | -2 | 0 | 0 | 1 | . | .
Cc1nc(SCC(=O)NCc2ccco2)c2c(=O)n(C)c(=O)n(CC(C)C)c2n1 | 2 | 0 | 7 | -2 | 1 | 1 | . | .
N#CCC(=O)N/N=C/c1ccc(Sc2nc3ccccc3s2)o1 | 41* | -9 | -9 | -61 | 3 | 24 | -51 | -7
Cc1nn(-c2ccc(F)cc2)c2nc(N)c(C#N)c(-c3ccc(O)c(O)c3)c12 | 69* | . | 4 | -85 | 6 | . | 48* | -1
CCc1cccc(C)c1NC(=O)C1CCN(c2nn3c(=O)cc(C)nc3s2)CC1 | 0 | 2 | 2 | 0 | -1 | 1 | . | .
O=C(COC(=O)c1cc(S(=O)(=O)N2CCOCC2)ccc1Cl)c1ccc[nH]1 | . | . | . | -3 | 0 | . | . | .
O=C(Nn1cnnc1)C(Sc1ccccc1)c1ccccc1 (centres undefined) | 48* | -4 | -8 | 1 | 0 | 0 | 34* | -2
CC1=C(C(=O)Nc2cccc(C(=O)NC(C)c3ccccc3)c2)SCCO1 (centres undefined) | 3 | 1 | 9 | -2 | 0 | 11 | . | .
COc1ccc(N(C(=O)c2ccncc2)S(=O)(=O)c2cccc([N+](=O)[O-])c2)cc1 | -13 | -1 | 0 | 0 | -2 | -2 | . | .
O=C1c2cccc3cccc(c23)C(=O)N1/N=C/c1ccc(O)cc1O | 9 | 6 | 0 | 4 | 4 | 43 | . | .
O=c1[nH]c2cc3c(cc2cc1CN(CCN1CCOCC1)C(=S)NCC1CCCO1)OCO3 (centres undefined) | 41* | 2 | -5 | -2 | 0 | 10 | -36 | 0
SMILES | PfM18AAP inh-1 | CTSL1 counter-1 | HDAC3 inh | SENP1 inh | FXN GAA850 act | AHR activator | PfM18AAP inh-2 | CTSL1 counter-2
O=C(Nc1ccccc1[N+](=O)[O-])OCC=Cc1ccccc1 | . | . | . | 2 | 2 | . | . | .
CSc1ccc(C(=S)N2CCN(C)CC2)cc1 | -1 | 0 | 5 | -1 | 2 | -5 | . | .
Nc1c(C(=O)N2CCOCC2)sc2nc(N3CCOCC3)c3c(c12)CCCC3 | 37* | -2 | 17 | -20 | 1 | 11 | 10 | 1
CCN1CCc2c(sc(NC(=O)c3ccc(S(=O)(=O)N(CC)c4ccccc4)cc3)c2C(N)=O)C1 | 36* | -4 | -1 | -22 | 0 | 4 | 6 | -7
Cc1ccc(NC(=O)c2cc(S(=O)(=O)N3CCOCC3)cn2C)cc1F | -6 | 0 | 13 | 2 | -2 | 7 | . | .
NC(=O)c1c(NC(=S)Nc2ccc(F)cc2)sc2c1CCCC2 | 35* | 1 | -5 | -5 | 0 | 46 | 3 | 5
CCOC(=O)c1c(C)n(C)c2ccc(OC(=O)c3ccc(N4C(=O)CCC4=O)cc3)cc12 | 57* | 5 | 6 | -1 | 0 | 9 | -58 | 2
CCC(=O)Nc1nc2ccc(NC(=O)COc3ccccc3)cc2s1 | 43* | 1 | -6 | 0 | 0 | 5 | -42 | -10
Cc1c(C)c2ccc(OCC(=O)NCCc3c[nH]c4ccccc34)cc2oc1=O | . | . | . | -2 | 0 | . | . | .
O=c1cc(-c2c(O)c3ccccc3n(Cc3ccccc3)c2=O)[nH][nH]1 | 1 | 0 | 8 | -4 | 1 | 1 | . | .
CN1CCN(C(=S)c2ccc(N(C)C)cc2)CC1 | 40* | -3 | 5 | 2 | 2 | -1 | 10 | 1
CCN(C(=O)c1cc(S(=O)(=O)N2CCc3ccccc32)cn1C)c1ccccc1 | -8 | 2 | -13 | 1 | 1 | 0 | . | .
COc1cc(OC)cc(C(=O)Nc2ncn[nH]2)c1 | . | . | 7 | 0 | 0 | 11 | . | .
Cc1ccc2nc(SCC(=O)NC3CC3)[nH]c2c1 | 3 | 0 | 0 | 1 | 2 | 19 | . | .
Cc1cc(=O)c2c(C)nn(-c3ccccc3)c2[nH]1 | -14 | -1 | 0 | 3 | 2 | 0 | . | .
CCCCCCN1C[C@@H](n2cc(COC(=O)c3ccccc3)nn2)[C@H](O)C[C@@H]1c1ccccc1 | . | . | . | 0 | 0 | . | . | .
COc1cc(/C=N/Nc2nc3ccccc3o2)cc(OC)c1O | 43* | 0 | 4 | 0 | 6 | 15 | 23 | 4
O=[N+]([O-])c1ccc(Nc2ccc(N3CCOCC3)cc2)c([N+](=O)[O-])c1 | -13 | 3 | -4 | 1 | 1 | 12 | . | .
c1ccc(COc2ncnc3c2ncn3CCCNCC(c2ccccc2)c2ccccc2)cc1 | . | . | . | 2 | -1 | . | . | .
Cc1nc2ccccn2c1-c1csc(Nc2ccc(C(=O)O)cc2)n1 | 43* | 1 | 0 | 1 | -2 | 3 | 23 | 0
COc1ccc(NC(=O)CN(C)C(=O)c2cccc(S(=O)(=O)Nc3ccc(F)cc3)c2)cc1 | . | . | -2 | 2 | -1 | 0 | . | .
Cc1cc(C)cc(OCC(=O)Nc2nc(-c3cccnc3)cs2)c1 | 44* | -1 | -1 | 1 | 2 | 66* | -3 | -4
